This note sets out measurements from ChEMBL document CHEMBL4152315, “Rational modification of a lead molecule: Improving the antifungal activity of indole - triazole - amino acid conjugates” (Eur J Med Chem, 2018).

The test system of data set [1] is Candida albicans. Briefly: Antifungal activity against Candida albicans MTCC 3958 assessed as zone of growth inhibition after 48 hrs. The data set is classed as functional. In outline:
(§1)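 Agar well diffusion: Malt Yeast Agar (C. albicans) or Czapek Yeast Extract Agar (A. niger) swabbed with 100 µL inoculum at 1×10^5 CFU/mL; 6 mm wells filled with 128 µg/50 µL compound in 5% DMSO (10% DMSO for poorly soluble ones). DMSO negative controls, fluconazole reference. 28 °C for 48 h; zone of inhibition as mean of triplicates.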

Data set [2] deals with Candida albicans. Nature of the data set: Antifungal activity against Candida albicans MTCC 3958 after 48 hrs. The data set is classed as functional. The note with it: MTCC 3958, 48 h. The essentials:
(§2)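 Broth tube dilution MIC: tested at 128, 64, 32, 16 and 8 μg/mL; Yeast Malt Broth for C. albicans, Czapek Dox Broth for A. niger. Inoculum 1×10³ CFU/mL final; 5% DMSO negative control, fluconazole reference. Incubated dark on rotary shaker (180 rpm), 28 °C, 48 h (C. albicans) or 72 h (A. niger); lowest concentration preventing visible growth recorded.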

The test system of data set [3] is Aspergillus niger. Briefly: Antifungal activity against Aspergillus niger MTCC 9933 assessed as zone of growth inhibition after 48 hrs. It counts as functional. The essentials:
as §1

In data set [4] the test system is Aspergillus niger. Briefly: Antifungal activity against Aspergillus niger MTCC 9933 after 72 hrs. The note with it: MTCC 9933, 72 h. It counts as functional. The essentials: as §2
Data set [5] deals with Erythrocyte. Nature of the data set: Cytotoxicity against sheep RBC assessed as cell viability at 1 mg/ml after 24 hrs by MTT assay relative to control. The data set is classed as cell-based, Ovis aries. In outline:
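Sheep blood mixed 10:3 with Alsever's solution. Plasma was removed by centrifugation, and cells were washed three times in 1X PBS and diluted to 1×10^5 cells/mL. Cells were preincubated 24 h at 37 °C, then exposed to compound for 24 h at 37 °C. MTT (5 mg/ml stock) was added for 4 h, formazan was dissolved in DMSO, and A595 was read. Control wells received 10% DMSO diluent.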
For orientation: Tetrazolium dyes change colour on reduction, which living cells bring about.

≈ marks a conversion by molar mass, not a printed value.

Take `COC(=O)CNC(=O)C(=O)c1c[nH]c2ccccc12`: the “inhibition zone (IZ)” value in data set [1] is 10 mm. Moreover, the MIC90 in data set [2] is 128 µg/mL (≈ 492 µM).
On to `O=C(O)CC[C@H](NC(=O)C(=O)c1cn(Cc2cn(Cc3ccccc3)nn2)c2ccccc12)C(=O)O`, for which the “inhibition zone (IZ)” value was determined as 14 mm in data set [1] and 12 mm in data set [3]. Also, the MIC90 in data set [2] is 32 µg/mL (≈ 65.4 µM); in data set [4], greater than 32 µg/mL.
As to `O=C(O)CNC(=O)C(=O)c1cn(Cc2cn(Cc3ccccc3)nn2)c2ccccc12`, the “inhibition zone (IZ)” value in data set [1] was found to be 13 mm; in data set [3] it was 10 mm. In addition, the MIC90 was determined as 32 µg/mL (≈ 76.7 µM) in data set [2] and 128 µg/mL (≈ 307 µM) in data set [4].
In the case of `COC(=O)[C@H](Cc1ccc(O)cc1)NC(=O)C(=O)c1cn(Cc2cn(Cc3ccccc3)nn2)c2ccccc12`, the “inhibition zone (IZ)” value in data set [1] turned out to be 8 mm; in data set [3], 10 mm. Besides, the MIC90 in data set [2] and in data set [4] was 128 µg/mL (≈ 238 µM) throughout.
In the case of `C#CCn1cc(C(=O)C(=O)N[C@@H](CC(=O)OC)C(=O)OC)c2ccccc21`, the “inhibition zone (IZ)” value in data set [1] turned out to be 13 mm. In addition, the MIC90 in data set [2] is 64 µg/mL (≈ 173 µM).
In the case of `C#CCn1cc(C(=O)C(=O)N[C@@H](Cc2ccc(O)cc2)C(=O)OC)c2ccccc21`, the “inhibition zone (IZ)” value is given as 11 mm in data set [1] and 10 mm in data set [3]. The MIC90 in data set [2] was 64 µg/mL (≈ 158 µM); in data set [4], 128 µg/mL (≈ 317 µM).
As to `O=C(N[C@@H](Cc1ccc(OCc2cn(Cc3ccccc3)nn2)cc1)C(=O)O)C(=O)c1cn(Cc2cn(Cc3ccccc3)nn2)c2ccccc12`, the “inhibition zone (IZ)” value in data set [1] was 16 mm; in data set [3] it was 15 mm. The MIC90 in data set [2] was 16 µg/mL (≈ 23 µM); in data set [4], 32 µg/mL (≈ 46.1 µM). The Activity entry in data set [5] is reported as “Non-Toxic”.
For `COC(=O)[C@H](Cc1c[nH]c2ccccc12)NC(=O)C(=O)c1cn(Cc2cn(Cc3ccccc3)nn2)c2ccccc12`, the “inhibition zone (IZ)” value is listed as 9 mm in data set [1] and 12 mm in data set [3]. The MIC90 in data set [2] was 128 µg/mL (≈ 228 µM); in data set [4], 64 µg/mL (≈ 114 µM).
On to `COC(=O)C[C@H](NC(=O)C(=O)c1c[nH]c2ccccc12)C(=O)OC`, for which the “inhibition zone (IZ)” value in data set [1] is on record as 15 mm; in data set [3] it was 13 mm. Further, the MIC90 amounted to 32 µg/mL (≈ 96.3 µM) in data set [2] and 64 µg/mL (≈ 193 µM) in data set [4].
On to `C#CCn1cc(C(=O)C(=O)N[C@@H](Cc2c[nH]c3ccccc23)C(=O)OC)c2ccccc21`, for which the “inhibition zone (IZ)” value in data set [1] is recorded as 10 mm; in data set [3] it was 9 mm. The values for the MIC90 in data set [2] and in data set [4] were 128 µg/mL (≈ 299 µM) and greater than 128 µg/mL, respectively.
For the molecule `COC(=O)CC[C@H](NC(=O)C(=O)c1c[nH]c2ccccc12)C(=O)OC`, the “inhibition zone (IZ)” value in data set [3] worked out at 9 mm. In data set [4], this molecule displayed an MIC90 greater than 128 µg/mL.
In the case of `O=C(O)C[C@H](NC(=O)C(=O)c1cn(Cc2cn(Cc3ccccc3)nn2)c2ccccc12)C(=O)O`, the “inhibition zone (IZ)” value amounted to 15 mm in data set [1] and 13 mm in data set [3]. Besides, the MIC90 in data set [2] was found to be 32 µg/mL (≈ 67.3 µM); in data set [4] it was 64 µg/mL (≈ 135 µM).
In the same order, the values of `COC(=O)CC[C@H](NC(=O)C(=O)c1cn(Cc2cn(Cc3ccccc3)nn2)c2ccccc12)C(=O)OC` are 10 mm, 11 mm, 64 µg/mL (≈ 124 µM) and 64 µg/mL (≈ 124 µM).
In the case of `COC(=O)[C@H](Cc1ccc(O)cc1)NC(=O)C(=O)c1c[nH]c2ccccc12`, in data set [3], the “inhibition zone (IZ)” value is 9 mm. In addition, the MIC90 in data set [4] is greater than 128 µg/mL.
Consider `COC(=O)[C@H](Cc1ccc(OCc2cn(Cc3ccccc3)nn2)cc1)NC(=O)C(=O)c1cn(Cc2cn(Cc3ccccc3)nn2)c2ccccc12`, for which the “inhibition zone (IZ)” value in data set [3] is on record as 13 mm. The molecule further yielded an MIC90 in data set [4] of 64 µg/mL (≈ 90.3 µM).
Turning to `C#CCn1cc(C(=O)C(=O)N[C@@H](CCC(=O)OC)C(=O)OC)c2ccccc21`, in data set [1], the “inhibition zone (IZ)” value is reported as 9 mm. The molecule further displayed an MIC90 in data set [2] of 128 µg/mL (≈ 333 µM).
For `C#CCOc1ccc(C[C@H](NC(=O)C(=O)c2cn(CC#C)c3ccccc23)C(=O)OC)cc1`, the “inhibition zone (IZ)” value in data set [1] and in data set [3] was 13 mm throughout. For the same molecule, the MIC90 in data set [2] and in data set [4] was 64 µg/mL (≈ 145 µM) throughout.
Turning to `O=C(N[C@@H](Cc1ccc(O)cc1)C(=O)O)C(=O)c1cn(Cc2cn(Cc3ccccc3)nn2)c2ccccc12`, the “inhibition zone (IZ)” value worked out at 15 mm in data set [1] and 13 mm in data set [3]. The figures for the MIC90 in data set [2] and in data set [4] were 16 µg/mL (≈ 30.6 µM) and greater than 32 µg/mL, respectively.
Consider `COC(=O)[C@H](Cc1c[nH]c2ccccc12)NC(=O)C(=O)c1c[nH]c2ccccc12`, for which the “inhibition zone (IZ)” value in data set [1] was 14 mm. Moreover, the MIC90 in data set [2] was found to be 32 µg/mL (≈ 82.2 µM).
As to `COC(=O)CNC(=O)C(=O)c1cn(Cc2cn(Cc3ccccc3)nn2)c2ccccc12`, the “inhibition zone (IZ)” value in data set [1] came out at 12 mm; in data set [3], 11 mm. Also, the MIC90 in data set [2] and in data set [4] was 64 µg/mL (≈ 148 µM) in each case.
Regarding `C#CCn1cc(C(=O)C(=O)NCC(=O)OC)c2ccccc21`, the “inhibition zone (IZ)” value in data set [1] is given as 11 mm. The MIC90 in data set [2] turned out to be 64 µg/mL (≈ 215 µM).
As to `O=C(N[C@@H](Cc1c[nH]c2ccccc12)C(=O)O)C(=O)c1cn(Cc2cn(Cc3ccccc3)nn2)c2ccccc12`, the “inhibition zone (IZ)” value in data set [1] and in data set [3] was 14 mm in each case. The MIC90 is 32 µg/mL (≈ 58.5 µM) in data set [2] and greater than 32 µg/mL in data set [4].
`COC(=O)C[C@H](NC(=O)C(=O)c1cn(Cc2cn(Cc3ccccc3)nn2)c2ccccc12)C(=O)OC`: the “inhibition zone (IZ)” value in data set [1] amounted to 11 mm. Further, the MIC90 in data set [2] is 128 µg/mL (≈ 254 µM).
Turning to `OC(Cn1cncn1)(Cn1cncn1)c1ccc(F)cc1F` [FLUCONAZOLE], the “inhibition zone (IZ)” value turned out to be 19 mm in data set [1] and 18 mm in data set [3]. The MIC90 in data set [2] was found to be 16 µg/mL (≈ 52.2 µM); in data set [4], 8 µg/mL (≈ 26.1 µM).

In general, MIC90 refers to the lowest concentration that inhibits either 90% of growth or 90% of the strains tested, depending on the study.
